ChEMBL document CHEMBL1127706, “HIV-inhibitory natural products. 11. Comparative studies of sulfated sterols from marine invertebrates” (J Med Chem, 1994)
pEC50, pIC50: −log10 of the molar value.

Assays:
CCRF-CEM [1] = assay: Effective concentration for cytoprotective effect against HIV-1 infection in CEM cells; No protection of cells to HIV-induced Killing; assay type: functional, cell-based, Homo sapiens
Outline: (§1)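 CEM-SS cells in RPMI 1640 without phenol red (5% FBS, 2 mM L-glutamine, gentamicin), resuspended at 1×10^5 cells/mL, infected with HIV-1 RF at MOI 0.01-0.05. Sterols dissolved in DMSO, serially diluted in medium (final DMSO ≤1%), top concentration 100 μg/mL. Incubated 6 days at 37 °C, 5% CO2. Cytoprotection read by XTT tetrazolium viability, relative to uninfected untreated controls.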

CCRF-CEM [2] = assay: Effective concentration was tested for cytoprotective effect against HIV-2 CBL 20 strain infection in CEM cells; assay type: functional, cell-based; conditions: Homo sapiens
Outline: (§2)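 HIV-2 strain CBL20 infection of CEM cells at MOI 0.01-0.05. Sterols in DMSO, diluted in complete medium (final DMSO ≤1%), maximum 100 μg/mL. Uninfected CEM-SS controls run for toxicity. XTT viability read after 6 days in culture at 37 °C, 5% CO2. Protection expressed as percent of uninfected, untreated controls.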

[3] = system: Human immunodeficiency virus 1; assay: Inhibition of HIV-1 mediated cytotoxicity in CEM (human leukemia) cells.; assay type: functional, organism-based; conditions: Human immunodeficiency virus 1, CCRF-CEM; outline: as §1
[4] = system: Human immunodeficiency virus 2; assay: Inhibition of HIV-2 (CBL20) nediated cytotoxicity in CEM (human leukemia) cells.; conditions: Human immunodeficiency virus 2, CCRF-CEM
CCRF-CEM [5] = assay: Effective concentration was tested for cytoprotective effect against HIV-1 infection in CEM cells; assay type: functional, cell-based; conditions: Homo sapiens; outline: as §1
CCRF-CEM [6] = assay: Effective concentration for cytoprotective effect against HIV-2 CBL 20 strain infection in CEM cells; No protection of cells to HIV-induced Killing; assay type: functional, cell-based, Homo sapiens; outline: as §2
CCRF-CEM [7] = assay: Inhibitory concentration for cytoprotective effect against HIV-1 infection in CEM cells.; assay type: functional, cell-based; conditions: Homo sapiens; outline: as §1
CCRF-CEM [8] = assay: Effective concentration for cytoprotective effect against HIV-2 infection in CEM cells; No protection of cells to HIV-induced Killing; assay type: functional, cell-based; conditions: Homo sapiens
Outline: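 Anticytopathicity test against HIV-2 strain ROD in CEM cells at MOI 0.01-0.05. Cells were held in RPMI 1640 with 5% FBS, and sterols were given from DMSO stocks (final DMSO ≤1%), up to 100 μg/mL. Cultures ran 6 days at 37 °C. Protection from viral killing was scored as percent, with host-cell cytotoxicity assessed in parallel.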

| SMILES | EC50 (CCRF-CEM [1]) | pEC50 (CCRF-CEM [2]) | pIC50 [3] | pIC50 [4] | pEC50 (CCRF-CEM [5]) | EC50 (CCRF-CEM [6]) | pIC50 (CCRF-CEM [7]) | pEC50 (CCRF-CEM [8]) |
| --- | --- | --- | --- | --- | --- | --- | --- | --- |
| CC(C)CCC[C@@H](COS(=O)(=O)[O-])[C@H]1CCC2C3CC=C4[C@H](O)[C@H](OS(=O)(=O)[O-])[C@H](O)C[C@]4(C)C3CC[C@@]21C.[Na+].[Na+] (some centres undefined) | No protection |  |  |  |  |  |  |  |
| CC(C)CC[C@@H](O)[C@@H](C)[C@H]1CCC2C3C[C@H](OS(=O)(=O)O)C4C[C@@H](OS(=O)(=O)O)CC[C@]4(C)C3=CC[C@@]21C (some centres undefined) |  | 3.89 | < 3.79 | < 3.79 | 4.72 |  |  |  |
| CC(C)C(CCOS(=O)(=O)[O-])CC[C@@H](C)[C@H]1[C@@H](O)[C@H](O)C2[C@]3(O)C[C@@H](O)[C@@]4(O)C[C@@H](O)CC[C@]4(C)C3CC[C@@]21C.[Na+] (some centres undefined) | No protection |  | < 3.79 | < 3.79 |  | No protection |  |  |
| CC(C)CCC[C@@H](COS(=O)(=O)O)[C@H]1CCC2C3CC=C4C[C@H](O)[C@@H](OS(=O)(=O)O)C[C@]4(C)C3CC[C@@]21C (some centres undefined) |  |  | < 3.79 | < 3.79 | 4.01 |  |  |  |
| C=C(C)CCC[C@@H](COS(=O)(=O)O)[C@H]1CC[C@H]2[C@@H]3CC[C@]4(O)[C@H](O)[C@H](OS(=O)(=O)O)CC[C@]4(C)[C@H]3CC[C@]12C |  | 4.41 | < 3.80 | < 3.80 | 4.07 |  |  |  |
| CC(C)CCC[C@@H](COS(=O)(=O)O)[C@H]1CC[C@H]2[C@@H]3CCC4[C@H](O)[C@H](OS(=O)(=O)O)CC[C@]4(C)[C@H]3[C@@H](O)C[C@]12C (some centres undefined) |  | 3.96 | < 3.50 | < 3.80 | 3.80 |  |  |  |
| CC(C)[C@H](CC[C@@H](C)[C@H]1C[C@H](OS(=O)(=O)[O-])[C@H]2[C@@H]3[C@H](O)[C@H](O)C4C[C@@H](O)CC[C@]4(C)[C@H]3CC[C@@]21C)OC1OCC(O)C(O)C1O.[Na+] (some centres undefined) | No protection |  |  | 4.16 |  | No protection | < 3.91 |  |
| CC(C)C(C)CC[C@@H](C)[C@H]1CC[C@H]2[C@@H]3C[C@H](OS(=O)(=O)O)C4C[C@H](OS(=O)(=O)O)[C@@H](OS(=O)(=O)O)C[C@]4(C)[C@H]3CC[C@]12C (some centres undefined) |  | 5.70 | 4.25 | 4.25 | 5.22 |  |  |  |
| CC(CC[C@@H](C)[C@H]1CC[C@H]2[C@@H]3C[C@H](OS(=O)(=O)O)C4C[C@H](OS(=O)(=O)O)[C@@H](OS(=O)(=O)O)C[C@]4(C)[C@H]3CC[C@]12C)C(C)(C)C (some centres undefined) |  | 5.52 | 4.39 | 4.39 | 5.22 |  |  |  |
| CCC(C)(C)C(C)CC[C@@H](C)[C@H]1CC[C@H]2[C@@H]3C[C@H](OS(=O)(=O)O)C4C[C@H](OS(=O)(=O)O)[C@@H](OS(=O)(=O)O)C[C@]4(C)[C@H]3CC[C@]12C (some centres undefined) |  | 5.15 | 4.77 | 4.03 | 5.52 |  |  |  |
| C=C(C)CCC[C@@H](COS(=O)(=O)O)[C@H]1CC[C@H]2[C@@H]3CCC4[C@H](O)[C@H](OS(=O)(=O)O)CC[C@]4(C)[C@H]3CC[C@]12C (some centres undefined) |  | 3.79 | < 3.79 | < 3.79 | 4.01 |  |  |  |
| C[C@H](CCC(=O)NC(CO)CS(=O)(=O)O)[C@H]1[C@@H](O)[C@H](O)[C@H]2[C@@H]3C[C@@H](O)[C@@]4(O)C[C@@H](O)CC[C@]4(C)[C@H]3CC[C@]12C (some centres undefined) | No protection |  | < 3.76 | < 3.76 |  | No protection |  |  |
| CC(C)CC[C@@H](O)[C@@H](C)[C@H]1CC[C@H]2[C@@H]3C[C@H](OS(=O)(=O)O)C4C[C@@H](OS(=O)(=O)O)CC[C@]4(C)[C@H]3CC[C@]12C (some centres undefined) |  |  | < 3.80 |  | 4.32 |  |  |  |
| CC(=O)O[C@@H]1C[C@H]2[C@@H]3C[C@H](OP(=O)([O-])OC4OC(CO)C(O)C(O)C4O)C4C[C@@H](OS(=O)(=O)[O-])CC[C@]4(C)[C@H]3CC[C@]2(C)[C@H]1[C@H](C)CCCC(C)C.[Na+].[Na+] (some centres undefined) | No protection |  | < 3.90 | < 3.90 |  |  |  | 4.89 |
| CC(C)CCC[C@@H](COS(=O)(=O)O)[C@H]1CC[C@H]2[C@@H]3CCC4[C@H](O)[C@H](OS(=O)(=O)O)CC[C@]4(C)[C@H]3[C@@H](O)[C@@H](O)[C@]12C (some centres undefined) |  | 3.97 | < 3.82 | < 3.82 | 3.91 |  |  |  |
| CC(=O)O[C@H](CCC(C)C)[C@@H](C)[C@H]1CC[C@H]2[C@@H]3C[C@H](OS(=O)(=O)O)C4C[C@@H](OS(=O)(=O)O)CC[C@]4(C)[C@H]3CC[C@]12C (some centres undefined) |  |  | < 3.83 |  | 4.89 |  |  |  |
| CC(C)[C@H](CC[C@@H](C)[C@H]1C[C@H](OS(=O)(=O)[O-])[C@H]2[C@@H]3C[C@H](O)C4C[C@@H](O)CC[C@]4(C)[C@H]3CC[C@@]21C)OC1OCC(O)C(O)C1O.[Na+] (some centres undefined) | No protection |  | < 3.90 | < 3.90 |  | No protection |  |  |
| CC(C)C1(CC[C@@H](C)[C@H]2CC[C@@]3(C)C4C[C@H](OS(=O)(=O)O)C5C[C@H](OS(=O)(=O)O)[C@@H](OS(=O)(=O)O)C[C@]5(C)C4=CC[C@]23C)CC1C (some centres undefined) |  | 5.10 | < 3.89 | 4.29 | 4.89 |  |  |  |
| COC1([C@@H]2C=C3[C@H](O)C[C@]4(O)C(CC[C@@]5(C)C4[C@@H](OS(=O)(=O)[O-])[C@H](O)[C@@H]5[C@H](C)/C=C/[C@H](CO)C(C)C)[C@@]3(C)CC2)OCC(O)C(O)C1O.[Na+] (some centres undefined) | No protection |  | 4.19 | < 4.19 |  |  |  |  |
| CC(C)CCC[C@@H](COS(=O)(=O)O)[C@H]1CCC2C3CC=C4[C@@H](O)[C@H](OS(=O)(=O)O)CC[C@]4(C)C3CC[C@@]21C (some centres undefined) |  | 4.10 | < 3.49 | < 3.79 | 3.62 |  |  |  |
| CC(=O)O[C@H](CCC(C)C)[C@@H](C)[C@H]1CCC2C3C[C@H](OS(=O)(=O)O)C4C[C@@H](OS(=O)(=O)O)CC[C@]4(C)C3=CC[C@@]21C (some centres undefined) |  | 5.52 | < 3.82 | < 3.82 | 4.74 |  |  |  |
| CC(C)CCC[C@@H](COS(=O)(=O)O)[C@H]1CC[C@H]2[C@@H]3CC[C@H]4C[C@H](OS(=O)(=O)O)CC[C@]4(C)[C@H]3CC[C@]12C |  | < 4.20 | < 3.51 | < 3.81 | 3.79 |  |  |  |
